Active and inactive are the calls of the source. No cut-off for these calls is given here.
Key:
[1] = Cytotoxicity against human FADD-deficient Jurkat I 2.1 cells assessed as reduction in cell viability at >25 uM measured after 24 hrs by MTS assay; assay type: cell-based; details: jurkat i 2.1, 24 h
[2] = target: T1, Tyrosine-protein kinase JAK3 (Homo sapiens, UniProt P52333); assay: Inhibition of recombinant human JAK3 C-terminal domain (781 to 1124 residues) expressed in baculovirus infected Sf9 insect cells using GGEEEEYFELVKKKK as substrate by ADP-glo assay
T1 sequence (P52333 whole entry): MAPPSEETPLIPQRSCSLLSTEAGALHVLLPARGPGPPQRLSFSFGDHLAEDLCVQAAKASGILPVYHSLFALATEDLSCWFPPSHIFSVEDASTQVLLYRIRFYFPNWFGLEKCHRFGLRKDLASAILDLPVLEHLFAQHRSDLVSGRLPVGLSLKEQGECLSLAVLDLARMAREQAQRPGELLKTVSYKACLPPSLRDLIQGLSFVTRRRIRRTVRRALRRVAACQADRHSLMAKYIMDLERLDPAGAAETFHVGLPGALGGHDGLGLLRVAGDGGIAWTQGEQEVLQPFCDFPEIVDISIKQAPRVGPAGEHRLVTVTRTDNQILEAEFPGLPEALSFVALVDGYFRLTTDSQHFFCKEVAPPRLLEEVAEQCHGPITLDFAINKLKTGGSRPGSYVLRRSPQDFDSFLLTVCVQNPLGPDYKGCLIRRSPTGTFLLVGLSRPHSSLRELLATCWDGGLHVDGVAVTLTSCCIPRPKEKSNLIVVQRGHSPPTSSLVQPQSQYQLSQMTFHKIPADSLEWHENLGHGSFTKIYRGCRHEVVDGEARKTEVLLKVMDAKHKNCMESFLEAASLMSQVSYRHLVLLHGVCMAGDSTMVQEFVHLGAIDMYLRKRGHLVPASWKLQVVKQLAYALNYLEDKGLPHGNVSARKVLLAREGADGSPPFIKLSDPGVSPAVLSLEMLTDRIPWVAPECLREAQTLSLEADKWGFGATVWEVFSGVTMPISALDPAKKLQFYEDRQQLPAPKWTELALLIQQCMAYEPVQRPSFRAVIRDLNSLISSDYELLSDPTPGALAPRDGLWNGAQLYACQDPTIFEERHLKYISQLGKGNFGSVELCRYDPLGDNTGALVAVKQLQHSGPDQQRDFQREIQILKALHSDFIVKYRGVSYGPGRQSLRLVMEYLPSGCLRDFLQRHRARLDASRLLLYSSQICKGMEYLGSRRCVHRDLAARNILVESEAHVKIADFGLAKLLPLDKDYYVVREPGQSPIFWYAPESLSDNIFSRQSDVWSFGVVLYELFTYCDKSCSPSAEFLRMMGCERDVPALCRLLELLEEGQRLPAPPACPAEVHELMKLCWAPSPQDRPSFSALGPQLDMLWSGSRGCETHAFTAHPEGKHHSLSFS

[3] = target: Dual specificity protein kinase CLK1 (Mus musculus, UniProt P22518); assay: Inhibition of mouse recombinant CLK1 expressed in bacterial expression system using GRSRSRSRSRSR as substrate by ADP-glo assay
Sequence of Dual specificity protein kinase CLK1 (P22518 whole entry, the tested form may be a part): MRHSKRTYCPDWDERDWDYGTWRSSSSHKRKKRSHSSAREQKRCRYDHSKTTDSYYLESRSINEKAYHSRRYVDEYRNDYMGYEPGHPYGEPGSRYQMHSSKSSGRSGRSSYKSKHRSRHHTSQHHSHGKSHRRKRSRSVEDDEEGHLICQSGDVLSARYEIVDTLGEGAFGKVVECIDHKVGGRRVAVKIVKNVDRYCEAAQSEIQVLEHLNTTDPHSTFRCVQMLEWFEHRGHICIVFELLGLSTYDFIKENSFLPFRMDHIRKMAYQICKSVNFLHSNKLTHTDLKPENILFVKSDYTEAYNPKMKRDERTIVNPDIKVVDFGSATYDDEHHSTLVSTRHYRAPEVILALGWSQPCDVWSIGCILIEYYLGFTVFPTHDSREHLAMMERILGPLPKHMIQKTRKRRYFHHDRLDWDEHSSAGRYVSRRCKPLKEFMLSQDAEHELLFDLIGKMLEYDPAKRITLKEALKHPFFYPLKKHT

[4] = target: T2, Serine/threonine-protein kinase haspin (Homo sapiens, UniProt Q8TF76); assay: Inhibition of recombinant human HASPIN kinase domain (470 to 798 residues) expressed in bacterial expression system using histone H3(1-21) peptide as substrate by ADP-glo assay
T2 sequence (Q8TF76 whole entry): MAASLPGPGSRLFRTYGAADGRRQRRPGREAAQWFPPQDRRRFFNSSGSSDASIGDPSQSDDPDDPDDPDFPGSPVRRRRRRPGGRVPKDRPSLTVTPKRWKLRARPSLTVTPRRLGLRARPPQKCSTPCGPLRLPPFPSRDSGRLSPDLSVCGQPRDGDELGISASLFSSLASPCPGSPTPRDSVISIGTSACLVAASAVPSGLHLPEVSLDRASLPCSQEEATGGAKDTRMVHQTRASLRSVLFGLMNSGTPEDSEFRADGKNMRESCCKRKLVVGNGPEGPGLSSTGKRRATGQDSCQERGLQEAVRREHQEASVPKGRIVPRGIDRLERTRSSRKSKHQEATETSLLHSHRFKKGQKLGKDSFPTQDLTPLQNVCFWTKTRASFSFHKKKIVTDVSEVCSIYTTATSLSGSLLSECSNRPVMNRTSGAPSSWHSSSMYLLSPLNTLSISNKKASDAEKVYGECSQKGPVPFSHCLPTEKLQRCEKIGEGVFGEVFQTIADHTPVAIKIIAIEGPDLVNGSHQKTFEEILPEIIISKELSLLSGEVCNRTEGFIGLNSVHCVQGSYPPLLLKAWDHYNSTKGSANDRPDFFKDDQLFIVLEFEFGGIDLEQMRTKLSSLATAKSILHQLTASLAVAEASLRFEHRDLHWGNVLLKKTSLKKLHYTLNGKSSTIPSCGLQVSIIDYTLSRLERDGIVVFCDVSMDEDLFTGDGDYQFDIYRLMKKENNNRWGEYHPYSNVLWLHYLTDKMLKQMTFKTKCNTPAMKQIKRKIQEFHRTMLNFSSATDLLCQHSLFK

Jurkat [5] = assay: Protection against TRAIL-induced apoptosis in human Jurkat assessed as increase in cell viability at 0.1 to 50 uM measured after 24 hrs by MTS assay; assay type: functional, cell-based; details: dose 0.1-50 µM
In short: (§1)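 Jurkat wild-type cells treated with TRAIL-Flag (20 ng/mL) or staurosporine (100 nM) together with increasing compound doses for 24 h; viability by MTS reduction as % of DMSO-treated cells; mean ± SD, n = 3.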

Jurkat [6] = assay: Protection against staurosporine-induced apoptosis in human Jurkat assessed as increase in cell viability at 0.1 to 50 uM measured after 24 hrs by MTS assay; assay type: functional, cell-based; details: dose 0.1-50 µM; in short: as §1

Structure (SMILES)	Activity [1]	IC50 [2] [µM]	IC50 [3] [µM]	IC50 [4] [µM]	Activity (Jurkat [5])	Activity (Jurkat [6])
CCCCNc1nc2ccc([N+](=O)[O-])cc2[nH]1	Toxic	> 10	0.8	> 10	–	–
CCCCNc1nc2cc([N+](=O)[O-])ccc2s1	–	> 10	> 10	> 10	inactive	inactive
